Measurements taken from PubChem BioAssay AID1737 (Vanderbilt High Throughput Screening Facility, 2009).
Results filed as inconclusive are left out. The source made the active and inactive calls.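 The calls were made as follows: active = converged dose curve in at least two of three replicates, even with few points beside the midpoint; inactive = the rest, inconclusive results apart.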

Target: Solute carrier family 12 member 5 (Homo sapiens) (UniProt Q9H2X9)
Assay: modulation of KCC2-mediated Tl+ flux in HEK cells – cell-based, HEK293-KCC2, thallium flux, FluoZin2, sodium-free, assay 3, dose response (AID 1737)
Conditions: HEK293-KCC2, thallium flux FluoZin2 fluorescence, Na-free
Outline: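 Material – KCC2-expressing HEK cells · Buffer or medium – Sodium-free N-methylglucamine chloride assay buffer · Dosing – 11 doses, 3-fold steps, 30 µM top · Signal – FluoZin2 fluorescence, 480/540 nm · Controls – bumetanide as positive control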

Sequence of Solute carrier family 12 member 5 (Homo sapiens) (Q9H2X9 whole entry, looked up): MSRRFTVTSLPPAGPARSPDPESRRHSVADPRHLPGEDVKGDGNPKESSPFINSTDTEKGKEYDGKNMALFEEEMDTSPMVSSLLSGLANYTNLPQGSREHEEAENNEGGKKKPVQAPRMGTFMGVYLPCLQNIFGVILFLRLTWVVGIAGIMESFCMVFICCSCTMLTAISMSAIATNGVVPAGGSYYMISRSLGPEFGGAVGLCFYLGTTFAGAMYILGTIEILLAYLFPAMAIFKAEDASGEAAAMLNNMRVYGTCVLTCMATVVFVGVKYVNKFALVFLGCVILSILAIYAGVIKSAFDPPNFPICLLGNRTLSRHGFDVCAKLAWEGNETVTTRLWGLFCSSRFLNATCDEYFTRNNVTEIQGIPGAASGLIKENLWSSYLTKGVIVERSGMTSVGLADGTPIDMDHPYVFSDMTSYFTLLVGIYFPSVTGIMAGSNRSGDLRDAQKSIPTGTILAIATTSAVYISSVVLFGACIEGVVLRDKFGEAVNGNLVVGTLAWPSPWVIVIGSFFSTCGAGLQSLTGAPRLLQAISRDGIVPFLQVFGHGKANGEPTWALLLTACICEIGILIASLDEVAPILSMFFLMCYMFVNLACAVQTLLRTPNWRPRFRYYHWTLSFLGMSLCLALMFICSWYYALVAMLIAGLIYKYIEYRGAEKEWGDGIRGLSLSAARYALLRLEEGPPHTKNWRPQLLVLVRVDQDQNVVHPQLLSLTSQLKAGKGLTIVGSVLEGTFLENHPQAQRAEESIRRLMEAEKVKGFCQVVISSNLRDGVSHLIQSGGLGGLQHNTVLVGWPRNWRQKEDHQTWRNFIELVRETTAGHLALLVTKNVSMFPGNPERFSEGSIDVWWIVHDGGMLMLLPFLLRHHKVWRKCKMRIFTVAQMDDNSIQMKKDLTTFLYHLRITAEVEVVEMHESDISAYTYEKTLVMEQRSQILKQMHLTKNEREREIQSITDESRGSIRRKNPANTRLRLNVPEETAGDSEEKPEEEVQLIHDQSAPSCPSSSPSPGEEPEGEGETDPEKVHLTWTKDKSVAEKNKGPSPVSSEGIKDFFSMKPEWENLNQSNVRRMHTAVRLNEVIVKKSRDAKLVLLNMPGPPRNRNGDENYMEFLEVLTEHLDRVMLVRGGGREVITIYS

Row | EC50 | SMILES
1 | inactive | COc1cccc(/C=c2\s/c(=C/C(=O)c3ccc(C)cc3)[nH]c2=O)c1OC
2 | inactive | O=c1c2ccccc2[nH]c(=S)n1CCN1CCC(=C(c2ccc(F)cc2)c2ccc(F)cc2)CC1
3 | 318 nM | O=[N+]([O-])c1ccc(-c2cn(-c3ccccc3F)c(=S)[nH]2)cc1
4 | inactive | NC(=S)N=Nc1c(O)n(Cc2ccccc2)c2ccccc12
5 | inactive | Cc1ccc(-c2n[nH]c(=S)n2/N=C/C=C\c2ccccc2[N+](=O)[O-])cc1

Second part, the compound before the results:

Row | SMILES | EC50
6 | COc1ccc(-c2nnc(-c3ccc(OCC(C)C)cc3)o2)cc1 | inactive
7 | COc1ccc(N2C(=S)N=C(Nc3cccc(C)c3)C23CCCCC3)cc1 | 417 nM
8 | CC(=O)c1cccc(NC(=S)NC(=O)c2ccc(C)cc2)c1 | 288 nM
9 | Fc1cccc(F)c1/C=N/NC(=S)Nc1cccnc1 | inactive
10 | CCOc1cccc(C(=O)NC(=S)Nc2cccc(C)c2)c1 | inactive
11 | Cc1onc(-c2ccccc2Cl)c1C(=O)NC(=S)Nc1ccc(C(C)C)cc1 | inactive
12 | O=[N+]([O-])c1ccccc1/C=C/C=N/n1c(-c2ccc(Cl)cc2)n[nH]c1=S | inactive
13 | O=C(NC(=S)Nc1ccc2c(c1)OCO2)c1ccc(Cl)cc1 | inactive
14 | O=C(NC(=S)Nc1cccc2cccnc12)c1cccs1 | inactive
